ChEMBL document CHEMBL3785075, “Novel Water-Soluble Amphotericin B-PEG Conjugates with Low Toxicity and Potent in Vivo Efficacy” (J Med Chem, 2016)
Values after ≈ are worked out from the molar mass of the structure shown. Active and inactive are the calls of the source. No cut-off for these calls is given here.

Legend:
[1] = tested on: Mus musculus; experiment: Metabolic stability in ICR mouse assessed as hydrolysis at 1 mg/kg, iv after 24 hrs by HPLC analysis; type: ADME, organism-based; conditions: in vivo
[2] = tested on: Aspergillus fumigatus; experiment: Antifungal activity against Aspergillus fumigatus after 48 hrs by CLSI-M27-A3 method; type: functional
[3] = Volume of distribution in ICR mouse at 1 mg/kg, iv after 24 hrs by HPLC analysis; type: ADME, organism-based; conditions: in vivo
[4] = tested on: Candida albicans; experiment: Antifungal activity against Candida albicans CBS 562 infected in ICR mouse assessed as increase in survival rate of animal at 1 mg/kg after 24 days; type: functional, organism-based
[5] = tested on: Aspergillus terreus; experiment: Antifungal activity against Aspergillus terreus after 48 hrs by CLSI-M27-A3 method; type: functional
[6] = Solubility of compound in saline by HPLC analysis; type: physicochemical
[7] = tested on: Mus musculus; experiment: AUC(0 to 24 hrs) in ICR mouse at 1 mg/kg, iv after 24 hrs by HPLC analysis; type: ADME, organism-based; design: dose 1 mg/kg, time < 24 hr, route intravenous; conditions: in vivo
[8] = tested on: Candida albicans; experiment: Antifungal activity against Candida albicans CBS 562 infected in ICR mouse assessed as fungal burden in mouse kidney at 3.5 mg/kg after 24 hrs; type: functional, organism-based
[9] = tested on: Candida albicans; experiment: Antifungal activity against Candida albicans CBS 562 infected in ICR mouse assessed as fungal burden in mouse kidney at 1.75 mg/kg after 24 hrs; type: functional, organism-based
[10] = tested on: Candida albicans; experiment: Antifungal activity against Candida albicans CBS 562 infected in ICR mouse assessed as increase in survival rate of animal at 3.5 mg/kg after 24 days; type: functional, organism-based
[11] = tested on: Candida albicans; experiment: Antifungal activity against Candida albicans after 48 hrs by CLSI-M27-A3 method; type: functional
[12] = Fraction unbound in ICR mouse plasma by HPLC analysis; type: ADME, cell-free
[13] = tested on: MEF; experiment: Cytotoxicity against mouse MEF cells assessed as cell viability after 24 hrs by MTT assay; type: cell-based
[14] = tested on: Candida albicans; experiment: Antifungal activity against Candida albicans CBS 562 infected in ICR mouse assessed as increase in survival rate of animal at 1.75 mg/kg after 24 days; type: functional, organism-based
[15] = Mean residence time(0 to 24 hrs) in ICR mouse at 7.5 mg/kg, iv after 24 hrs by HPLC analysis; type: ADME, organism-based; conditions: in vivo
[16] = Toxicity in iv dosed ICR mouse; type: organism-based; conditions: in vivo
[17] = tested on: Rhizopus arrhizus; experiment: Antifungal activity against Rhizopus oryzae after 48 hrs by CLSI-M27-A3 method; type: functional
[18] = tested on: Mus musculus; experiment: Metabolic stability in ICR mouse at 1 mg/kg, iv after 48 hrs by HPLC analysis; type: ADME, organism-based; conditions: in vivo
[19] = tested on: Candida albicans; experiment: Antifungal activity against Candida albicans CBS 562 infected in ICR mouse assessed as fungal burden in mouse kidney at 1 mg/kg after 24 hrs; type: functional, organism-based
[20] = tested on: Candida albicans; experiment: Antifungal activity against Candida albicans CBS 562 assessed as viable cells at 2 times MIC after 2 hrs by time kill analysis relative to control; type: functional
[21] = tested on: Candida albicans; experiment: Antifungal activity against Candida albicans CBS 562 infected in ICR mouse assessed as fungal burden in mouse spleen at 1 mg/kg after 24 hrs; type: functional, organism-based
[22] = tested on: Candida albicans; experiment: Antifungal activity against Candida albicans CBS 562 infected in ICR mouse assessed as increase in survival rate of animal at 7 mg/kg after 24 days; type: functional, organism-based
[23] = Elimination rate constant in ICR mouse at 1 mg/kg, iv by HPLC analysis; type: ADME, organism-based; conditions: in vivo
[24] = tested on: Candida albicans; experiment: Antifungal activity against Candida albicans CBS 562 infected in ICR mouse assessed as fungal burden in mouse spleen at 3.5 mg/kg after 24 hrs; type: functional, organism-based
[25] = tested on: Candida albicans; experiment: Antifungal activity against Candida albicans CBS 562 infected in ICR mouse assessed as fungal burden in mouse kidney at 7 mg/kg after 24 hrs; type: functional, organism-based
[26] = tested on: Aspergillus niger; experiment: Antifungal activity against Aspergillus niger after 48 hrs by CLSI-M27-A3 method; type: functional
[27] = Toxicity against human RBC assessed as hemolytic activity at 6 ug/ml after 1 to 21 hrs; type: cell-based; conditions: erythrocyte
[28] = Elimination half life in ICR mouse at 1 mg/kg, iv by HPLC analysis; type: ADME, organism-based; conditions: in vivo, read-out: beta t1/2 (converted)
[29] = tested on: Candida albicans; experiment: Antifungal activity against Candida albicans CBS 562 infected in ICR mouse assessed as fungal burden in mouse spleen at 7 mg/kg after 24 hrs; type: functional, organism-based
[30] = Clearance in ICR mouse at 1 mg/kg, iv after 24 hrs by HPLC analysis; type: ADME, organism-based; conditions: in vivo
[31] = tested on: Aspergillus flavus; experiment: Antifungal activity against Aspergillus flavus after 48 hrs by CLSI-M27-A3 method; type: functional
[32] = tested on: Pichia kudriavzevii; experiment: Antifungal activity against Candida krusei after 48 hrs by CLSI-M27-A3 method; type: functional
[33] = tested on: Candida albicans; experiment: Antifungal activity against Candida albicans CBS 562 infected in ICR mouse assessed as fungal burden in mouse spleen at 1.75 mg/kg after 24 hrs; type: functional, organism-based
[34] = AUC(0 to 24 hrs) in ICR mouse at 7.5 mg/kg, iv after 24 hrs by HPLC analysis; type: ADME, organism-based; design: time < 24 hr, dose 7.5 mg/kg, route intravenous; conditions: in vivo
[35] = Chemical stability of compound in phosphate buffer saline assessed as hydrolysis after 4 hrs by HPLC analysis; type: physicochemical
Summary of the method: (§1)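 Conjugate incubated in phosphate-buffered saline; samples taken at 4 h and after prolonged incubation to 24 h; percent hydrolysis determined by HPLC.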

[36] = Chemical stability of compound in phosphate buffer saline assessed as hydrolysis after 24 hrs by HPLC analysis; type: physicochemical; conditions: read-out: Drug degradation; summary of the method: as §1
[37] = tested on: MEF; experiment: Cytotoxicity against mouse MEF cells assessed as cell viability at 1000 ug/ml after 24 hrs by MTT assay; type: cell-based
[38] = Clearance in ICR mouse at 7.5 mg/kg, iv after 24 hrs by HPLC analysis; type: ADME, organism-based; conditions: in vivo
[39] = tested on: Mus musculus; experiment: Metabolic stability in ICR mouse at 7.5 mg/kg, iv after 48 hrs by HPLC analysis; type: ADME, organism-based; conditions: in vivo
[40] = Mean residence time(0 to 24 hrs) in ICR mouse at 1 mg/kg, iv after 24 hrs by HPLC analysis; type: ADME, organism-based; conditions: in vivo
[41] = tested on: Mus musculus; experiment: Metabolic stability in ICR mouse assessed as hydrolysis at 7.5 mg/kg, iv after 24 hrs by HPLC analysis; type: ADME, organism-based; conditions: in vivo
[42] = tested on: Serum; experiment: Metabolic stability in mouse serum assessed as hydrolysis after 24 hrs by HPLC analysis; type: ADME
[43] = Elimination half life in ICR mouse at 7.5 mg/kg, iv by HPLC analysis; type: ADME, organism-based; conditions: in vivo, read-out: beta t1/2 (converted)
[44] = Volume of distribution in ICR mouse at 7.5 mg/kg, iv after 24 hrs by HPLC analysis; type: ADME, organism-based; conditions: in vivo
[45] = Elimination rate constant in ICR mouse at 7.5 mg/kg, iv by HPLC analysis; type: ADME, organism-based; conditions: in vivo

Compound: C[C@@H]1[C@H](O)[C@@H](C)/C=C/C=C/C=C/C=C/C=C/C=C/C=C/[C@H](O[C@@H]2O[C@H](C)[C@@H](O)[C@H](N)[C@@H]2O)C[C@@H]2O[C@](O)(C[C@@H](O)C[C@@H](O)[C@H](O)CC[C@@H](O)C[C@@H](O)CC(=O)O[C@H]1C)C[C@H](O)[C@H]2C(=O)O [AMPHOTERICIN B]
- Stability [1]: Stable
- MFC [2]: 0.5 µg/mL (≈ 0.541 µM)
- MIC [2]: 0.25 µg/mL (≈ 0.271 µM)
- Vd [3]: 0.006 L
- Activity [4]: Active
- MFC [5]: 4 µg/mL (≈ 4.33 µM)
- MIC [5]: 2 µg/mL (≈ 2.16 µM)
- solubility [6]: < 1 µg/mL
- AUC [7]: 63.983 µg·h/mL
- Activity [8]: Active
- Activity [9]: Active
- Activity [10]: Active
- MFC [11]: 0.5 µg/mL (≈ 0.541 µM)
- MIC [11]: 0.25 µg/mL (≈ 0.271 µM)
- fraction unbound [12]: 0.11
- IC50 [13]: 6.6 µg/mL (≈ 7.14 µM)
- Activity [14]: Active
- MRT last [15]: 9.66 h
- MTD [16]: 1.1 mg/kg
- MFC [17]: 250 µg/mL (≈ 271 µM)
- MIC [17]: 0.25 µg/mL (≈ 0.271 µM)
- Stability [18]: Unstable
- Activity [19]: Active
- Activity [20]: 100%
- Activity [21]: Active
- Activity [22]: Active
- k el [23]: 1.19e-05 s⁻¹
- Activity [24]: Active
- Activity [25]: Active
- MFC [26]: 0.5 µg/mL (≈ 0.541 µM)
- MIC [26]: 0.5 µg/mL (≈ 0.541 µM)
- Activity [27]: Toxic
- half-life [28]: 16 h
- Activity [29]: Active
- clearance [30]: 0.00417 mL/min
- MFC [31]: 0.5 µg/mL (≈ 0.541 µM)
- MIC [31]: 0.5 µg/mL (≈ 0.541 µM)
- MFC [32]: 1 µg/mL (≈ 1.08 µM)
- MIC [32]: 0.5 µg/mL (≈ 0.541 µM)
- Activity [33]: Active

Compound: COC(=O)[C@H]1[C@@H]2C[C@@H](O[C@@H]3O[C@H](C)[C@@H](O)[C@H](NC(=O)CCOCCOCCOCCOCCOCCOCCOCCOCCN)[C@@H]3O)/C=C/C=C/C=C/C=C/C=C/C=C/C=C/[C@H](C)[C@@H](O)[C@@H](C)[C@H](C)OC(=O)C[C@H](O)C[C@H](O)CC[C@@H](O)[C@H](O)C[C@H](O)C[C@](O)(C[C@@H]1O)O2
- MFC [2]: 2 µg/mL (≈ 1.47 µM)
- MIC [2]: 1 µg/mL (≈ 0.734 µM)
- AUC(0-t) at 24 h [34]: 421 µg·h/mL
- Stability [35]: Stable
- Activity [4]: Active
- MFC [5]: 16 µg/mL (≈ 11.8 µM)
- MIC [5]: 16 µg/mL (≈ 11.8 µM)
- degraded at 24 h [36]: 0.8%
- solubility [6]: 700 µg/mL (≈ 514 µM)
- Activity [8]: Active
- Activity [9]: Active
- Activity [10]: Active
- Activity [37]: Non-toxic
- MFC [11]: 2 µg/mL (≈ 1.47 µM)
- MIC [11]: 1 µg/mL (≈ 0.734 µM)
- clearance [38]: 0.00847 mL/min
- fraction unbound [12]: 0.9
- Activity [14]: Active
- MTD [16]: 42 mg/kg
- MFC [17]: 4000 µg/mL (≈ 2940 µM)
- MIC [17]: 4 µg/mL (≈ 2.94 µM)
- Activity [19]: Active
- Stability [39]: Unstable
- Activity [20]: 100%
- MRT last [40]: 5.43 h
- Activity [21]: Active
- Activity [22]: Active
- Activity [24]: Active
- Activity [25]: Active
- Stability [41]: Stable
- MFC [26]: 2 µg/mL (≈ 1.47 µM)
- MIC [26]: 2 µg/mL (≈ 1.47 µM)
- Activity [27]: Non-toxic
- Stability [42]: Stable
- Activity [29]: Active
- half-life [43]: 3.15 h
- MFC [31]: 2 µg/mL (≈ 1.47 µM)
- MIC [31]: 2 µg/mL (≈ 1.47 µM)
- Vd [44]: 0.002 L
- MFC [32]: 4 µg/mL (≈ 2.94 µM)
- MIC [32]: 2 µg/mL (≈ 1.47 µM)
- k el [45]: 6.11e-05 s⁻¹
- Activity [33]: Active
